{
  "source": "ChEMBL document CHEMBL5321226",
  "about": "“Structure-directed identification of pyridine-2-methylamine derivatives as MmpL3 inhibitors for use as antitubercular agents” (Eur J Med Chem, 2023)",
  "key": {"[1]": {"experiment": "Cytotoxicity against African green monkey Vero cells assessed as reduction in cell viability incubated for 72 hrs by alamar blue staining based fluorescence microplate reader analysis", "assay_type": "toxicity", "conditions": "African green monkey (Chlorocebus sabaeus)", "summary_of_the_method": "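Vero cell cytotoxicity was read out by Alamar Blue (MABA) and expressed as IC50. Other details follow earlier reports.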"}, "[2]": {"experiment": "Metabolic stability in human liver microsomes assessed as parent compound remaining and mesured after 60 mins in absence of NADPH", "assay_type": "ADME, Microsome", "conditions": "1 h"}, "[3]": {"experiment": "Metabolic stability in human liver microsomes assessed as half life and mesured upto 60 mins in presence of NADPH", "assay_type": "ADME, Microsome", "conditions": "1 h", "summary_of_the_method": "(§1)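 Compounds were incubated with human liver microsomes for 60 min, with or without NADPH cofactor. Substrate concentration after 60 min was normalized to the time-zero concentration to give % remaining. Half-life was derived from the incubations, and intrinsic clearance was calculated as CLint(mic) = 0.693/half-life/mg microsomal protein per mL.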"}, "[4]": {"experiment": "Metabolic stability in human liver microsomes assessed as parent compound remaining and mesured after 60 mins in presence of NADPH", "assay_type": "ADME, Microsome", "conditions": "read-out: Stability", "summary_of_the_method": "as §1"}, "[5]": {"target": "Voltage-gated inwardly rectifying potassium channel KCNH2 (Homo sapiens, UniProt Q12809)", "sequence (Q12809 whole entry)": "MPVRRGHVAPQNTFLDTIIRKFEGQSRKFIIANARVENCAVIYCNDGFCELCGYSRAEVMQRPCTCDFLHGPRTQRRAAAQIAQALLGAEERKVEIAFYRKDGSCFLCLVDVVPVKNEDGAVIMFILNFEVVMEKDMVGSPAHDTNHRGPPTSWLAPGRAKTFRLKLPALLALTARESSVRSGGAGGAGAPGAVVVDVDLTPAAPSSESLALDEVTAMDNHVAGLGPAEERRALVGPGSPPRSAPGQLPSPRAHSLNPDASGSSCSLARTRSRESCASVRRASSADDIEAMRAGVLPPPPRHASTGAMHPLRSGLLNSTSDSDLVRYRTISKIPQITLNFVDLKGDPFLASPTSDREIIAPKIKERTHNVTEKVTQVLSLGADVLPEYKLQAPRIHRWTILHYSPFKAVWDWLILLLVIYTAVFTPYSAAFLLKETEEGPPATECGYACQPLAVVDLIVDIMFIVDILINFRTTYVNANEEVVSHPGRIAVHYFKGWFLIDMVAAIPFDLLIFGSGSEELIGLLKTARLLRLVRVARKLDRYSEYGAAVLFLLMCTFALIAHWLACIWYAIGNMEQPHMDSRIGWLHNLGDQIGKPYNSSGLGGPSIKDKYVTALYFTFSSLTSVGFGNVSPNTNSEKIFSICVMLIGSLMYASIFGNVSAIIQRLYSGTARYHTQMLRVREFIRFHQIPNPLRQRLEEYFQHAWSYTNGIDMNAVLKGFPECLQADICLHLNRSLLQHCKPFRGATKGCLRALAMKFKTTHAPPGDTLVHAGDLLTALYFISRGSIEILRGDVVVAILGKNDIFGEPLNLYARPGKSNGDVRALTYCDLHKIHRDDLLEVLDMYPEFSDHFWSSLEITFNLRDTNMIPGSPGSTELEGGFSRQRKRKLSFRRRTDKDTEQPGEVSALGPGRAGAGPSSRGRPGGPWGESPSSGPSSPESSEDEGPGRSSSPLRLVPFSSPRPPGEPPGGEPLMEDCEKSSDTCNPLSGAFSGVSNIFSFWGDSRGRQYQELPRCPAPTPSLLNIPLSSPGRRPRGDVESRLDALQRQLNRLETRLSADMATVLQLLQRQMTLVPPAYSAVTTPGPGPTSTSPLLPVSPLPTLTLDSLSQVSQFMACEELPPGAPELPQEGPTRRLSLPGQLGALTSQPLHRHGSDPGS", "experiment": "Inhibition of human ERG at 10 uM by patch-clamp electrophysiology assay", "assay_type": "toxicity", "summary_of_the_method": "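hERG K+ channel current was measured by manual patch-clamp electrophysiology with the test compound at 10 μM. […] The inhibition rate is the average of three individual measurements.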"}, "[6]": {"experiment": "Metabolic stability in human liver microsomes assessed as intrinsic clearance and mesured upto 60 mins in presence of NADPH", "assay_type": "ADME, Microsome", "conditions": "1 h"}, "[7]": {"test_system": "Mycobacterium tuberculosis", "experiment": "Antimycobacterial activity against drug susceptible Mycobacterium tuberculosis V4207 assessed as bacterial growth inhibition incubated for 7 to 14 days by MABA assay", "assay_type": "functional", "conditions": "time 7-14 day"}, "[8]": {"conditions": "Mycobacterium tuberculosis, V4207, read-out: MIC90"}},
  "data": [
    {"smiles": "CC(C)c1ccc(-c2cncc(CN3CC[Si](C)(C)CC3)c2)cc1", "values": [
      {"measurement": "IC50 at 72 h", "setting": "[1]", "value": "≥ 32", "unit": "µg/mL"}
    ]},
    {"smiles": "CC(C)c1ccc(-c2ccnc(CN3CCC4(CC3)OCCCO4)c2)cc1", "values": [
      {"measurement": "IC50 at 72 h", "setting": "[1]", "value": "≥ 32", "unit": "µg/mL"}
    ]},
    {"smiles": "CC(C)c1ccc(-c2ccnc(CNC3CCCCCCC3)c2)cc1", "values": [
      {"measurement": "IC50 at 72 h", "setting": "[1]", "value": 16, "unit": "µg/mL"}
    ]},
    {"smiles": "c1ccc(-c2ccc(-c3ccnc(CN4CCC5(CCCCC5)CC4)c3)cc2)cc1", "values": [
      {"measurement": "IC50 at 72 h", "setting": "[1]", "value": "≥ 32", "unit": "µg/mL"}
    ]},
    {"smiles": "C[Si]1(C)CCN(Cc2cc(-c3ccc(C4CCCCC4)cc3)ccn2)CC1", "values": [
      {"measurement": "IC50 at 72 h", "setting": "[1]", "value": "≥ 32", "unit": "µg/mL"}
    ]},
    {"smiles": "c1ccc(-c2ccc(-c3ccnc(CN4CCC5(CCCC5)CC4)c3)cc2)cc1", "values": [
      {"measurement": "Stability", "setting": "[2]", "value": "Stable"},
      {"measurement": "IC50 at 72 h", "setting": "[1]", "value": 16, "unit": "µg/mL"},
      {"measurement": "t1/2", "setting": "[3]", "value": 49.5, "unit": "min"},
      {"measurement": "remaining at 1 h", "setting": "[4]", "value": 43.1, "unit": "%"},
      {"measurement": "inhibition (INH)", "setting": "[5]", "value": 52.7, "unit": "%"},
      {"measurement": "CLH", "setting": "[6]", "value": 28, "unit": "µL/min/mg"}
    ]},
    {"smiles": "CC(C)Cc1ccc(-c2ccnc(CN3CC[Si](C)(C)CC3)c2)cc1", "values": [
      {"measurement": "IC50 at 72 h", "setting": "[1]", "value": "≥ 32", "unit": "µg/mL"}
    ]},
    {"smiles": "c1cc(-c2ccc(-c3ccoc3)cc2)cc(CN2CCC3(CCCC3)CC2)n1", "values": [
      {"measurement": "Stability", "setting": "[2]", "value": "Stable"},
      {"measurement": "t1/2", "setting": "[3]", "value": 1.8, "unit": "min"},
      {"measurement": "remaining at 1 h", "setting": "[4]", "value": 0.2, "unit": "%"},
      {"measurement": "CLH", "setting": "[6]", "value": 758, "unit": "µL/min/mg"}
    ]},
    {"smiles": "CC(C)Cc1ccc(-c2ccnc(CN3CCC(C)CC3)c2)cc1", "values": [
      {"measurement": "IC50 at 72 h", "setting": "[1]", "value": "≥ 32", "unit": "µg/mL"}
    ]},
    {"smiles": "CC(C)c1ccc(-c2ccnc(CNC3CCCCCC3)c2)cc1", "values": [
      {"measurement": "IC50 at 72 h", "setting": "[1]", "value": 16, "unit": "µg/mL"}
    ]},
    {"smiles": "CC(C)c1ccc(-c2ccnc(CNC34CC5CC(CC(C5)C3)C4)c2)cc1", "values": [
      {"measurement": "IC50 at 72 h", "setting": "[1]", "value": 16, "unit": "µg/mL"}
    ]},
    {"smiles": "CC(C)(C)c1ccc(-c2ccnc(CN3CC[Si](C)(C)CC3)c2)cc1", "values": [
      {"measurement": "IC50 at 72 h", "setting": "[1]", "value": 16, "unit": "µg/mL"}
    ]},
    {"smiles": "Cc1ccc(-c2ccc(-c3ccnc(CN4CCC5(CCCC5)CC4)c3)cc2)cc1", "values": [
      {"measurement": "IC50 at 72 h", "setting": "[1]", "value": "≥ 32", "unit": "µg/mL"}
    ]},
    {"smiles": "CC(C)c1ccc(-c2ccnc(CN3CCC4(CCCC4)CC3)c2)cc1", "values": [
      {"measurement": "Stability", "setting": "[2]", "value": "Stable"},
      {"measurement": "t1/2", "setting": "[3]", "value": 11.3, "unit": "min"},
      {"measurement": "remaining at 1 h", "setting": "[4]", "value": 1.5, "unit": "%"},
      {"measurement": "CLH", "setting": "[6]", "value": 122.9, "unit": "µL/min/mg"}
    ]},
    {"smiles": "Clc1ccc(-c2ccc(-c3ccnc(CN4CCC5(CCCC5)CC4)c3)cc2)cc1", "values": [
      {"measurement": "IC50 at 72 h", "setting": "[1]", "value": "≥ 32", "unit": "µg/mL"}
    ]},
    {"smiles": "CC(C)c1ccc(-c2nc(CN3CC[Si](C)(C)CC3)co2)cc1", "values": [
      {"measurement": "IC50 at 72 h", "setting": "[1]", "value": "≥ 32", "unit": "µg/mL"}
    ]},
    {"smiles": "CC(C)c1ccc(-c2ccnc(CNC3C4CC5CC(C4)CC3C5)c2)cc1", "note": "(stereo not drawn)", "values": [
      {"measurement": "IC50 at 72 h", "setting": "[1]", "value": "≥ 32", "unit": "µg/mL"}
    ]},
    {"smiles": "CC(C)c1ccc(-c2ccnc(CN3CC[Si](C)(C)CC3)c2)cc1", "values": [
      {"measurement": "IC50 at 72 h", "setting": "[1]", "value": "≥ 32", "unit": "µg/mL"}
    ]},
    {"smiles": "C[Si]1(C)CCN(Cc2cc(-c3ccc(-c4ccccc4)cc3)ccn2)CC1", "values": [
      {"measurement": "IC50 at 72 h", "setting": "[1]", "value": "≥ 32", "unit": "µg/mL"}
    ]},
    {"smiles": "O=C(O)Cc1ccccc1Nc1c(Cl)cccc1Cl", "note": "[DICLOFENAC]", "values": [
      {"measurement": "Stability", "setting": "[2]", "value": "Stable"}
    ]},
    {"smiles": "NNC(=O)c1ccncc1", "note": "[ISONIAZID]", "values": [
      {"measurement": "MIC90", "setting": "[7]", "value": 0.04, "unit": "µg/mL"}
    ]},
    {"smiles": "NC[C@H]1O[C@H](O[C@H]2[C@H](O)[C@@H](O[C@H]3O[C@H](CO)[C@@H](O)[C@H](N)[C@H]3O)[C@H](N)C[C@@H]2N)[C@H](O)[C@@H](O)[C@@H]1O", "note": "[KANAMYCIN]", "values": [
      {"measurement": "MIC90", "setting": "[7]; [8]", "value": 2, "unit": "µg/mL"}
    ]},
    {"smiles": "C[C@H]1COc2c(N3CCN(C)CC3)c(F)cc3c(=O)c(C(=O)O)cn1c23", "note": "[LEVOFLOXACIN ANHYDROUS]", "values": [
      {"measurement": "MIC90", "setting": "[7]; [8]", "value": 0.125, "unit": "µg/mL"}
    ]},
    {"smiles": "CC1COc2c(N3CCN(C)CC3)c(F)cc3c(=O)c(C(=O)O)cn1c23", "note": "(stereo not drawn) [OFLOXACIN]", "values": [
      {"measurement": "MIC90", "setting": "[7]; [8]", "value": 0.5, "unit": "µg/mL"}
    ]},
    {"smiles": "CO[C@H]1/C=C/O[C@@]2(C)Oc3c(C)c(O)c4c(O)c(c(/C=N/N5CCN(C)CC5)c(O)c4c3C2=O)NC(=O)/C(C)=C\\C=C\\[C@H](C)[C@H](O)[C@@H](C)[C@@H](O)[C@@H](C)[C@H](OC(C)=O)[C@@H]1C", "note": "[RIFAMPIN]", "values": [
      {"measurement": "MIC90", "setting": "[7]; [8]", "value": 0.063, "unit": "µg/mL"}
    ]},
    {"smiles": "C[C@]12CC[C@H]3[C@@H](CCC4=CC(=O)CC[C@@]43C)[C@@H]1CC[C@@H]2O", "note": "[TESTOSTERONE]", "values": [
      {"measurement": "Stability", "setting": "[2]", "value": "Stable"},
      {"measurement": "remaining at 1 h", "setting": "[4]", "value": 3.9, "unit": "%"}
    ]}
  ]
}
